The results in this text go back to ChEMBL document CHEMBL4396895, “Identification and Optimization of Novel Cathepsin C Inhibitors Derived from EGFR Inhibitors” (J Med Chem, 2019).

The source made the active and inactive calls. The rule behind the calls is not given here.

The target in series [1] is T1, Dipeptidyl peptidase 1 (Homo sapiens, UniProt P53634). Put plainly: Inhibition of cathepsin C in human THP1 cells using H-Gly-Phe-AFC as substrate preincubated for 4 hrs followed by substrate addition and measured after 60 mins. Format: cell-based. Summed up:
(§1)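 THP1 or U937 cells, grown in RPMI 1640 with 10% FBS, were seeded at 1.0 × 10^6/mL. They were preincubated with threefold serial dilutions of compound for 4 h at 37 °C. H-Gly-Phe-AFC was then added from a 100 μM solution and fluorescence was read after 60 min at 37 °C. Values are means of at least two experiments.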

For series [2], the target named is T1, Dipeptidyl peptidase 1. Briefly: Inhibition of cathepsin C in human U937 cells using H-Gly-Phe-AFC as substrate preincubated for 4 hrs followed by substrate addition and measured after 60 mins. The class given is cell-based. Summed up: as §1
The target in series [3] is T1, Dipeptidyl peptidase 1. Put plainly: Inhibition of CatL-activated recombinant human C-terminal His10-tagged cathepsin C (25 to 463 residues) expressed in mouse myeloma cells using Gly-Phe-AFC as substrate preincubated for 3 hrs followed by substrate addition and measured after 60 mins. Format: cell-free. In outline:
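Activated rhCatC was diluted to 4.4 nM in 25 mM MES, 50 mM NaCl, 5 mM DTT, 0.01% Triton X-100, pH 6.0. It was preincubated with compound (added in 10% DMSO) for 3 h at RT. Gly-Phe-AFC was then added to 100 μM final and read as fluorescence after 60 min. IC50 came from a sigmoidal nonlinear fit; values are means of at least two experiments.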

For series [4], the target named is T1, Dipeptidyl peptidase 1. Briefly: Inhibition of cathepsin C (unknown origin). In outline: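 Enzyme preincubated with compound 3 h at RT. Gly-Phe-AFC added (100 μM final) and product fluorescence read after 60 min. IC50 from sigmoidal nonlinear regression, mean of at least two experiments.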
A short description of series [5]: Intrinsic clearance in mouse liver microsomes assessed per mg protein measured after 60 mins in presence of NADPH by LC-MS/MS analysis. The conditions noted are these: read-out: CLH. The class given is ADME, Microsome.
A short description of series [6]: Intrinsic clearance in rat liver microsomes assessed per mg protein measured after 60 mins in presence of NADPH by LC-MS/MS analysis. Format: ADME, Microsome. The conditions noted are these: read-out: CLH. (In general: Microsomes from liver hold many membrane-bound enzymes, among them those of drug oxidation.)
A short description of series [7]: Intrinsic clearance in human liver microsomes assessed per mg protein measured after 60 mins in presence of NADPH by LC-MS/MS analysis. The class given is ADME, Microsome. Particulars: read-out: CLH.
The target in series [8] is Epidermal growth factor receptor (Homo sapiens, UniProt P00533). Briefly: Inhibition of EGFR (unknown origin) up to 10 uM using biotin-labelled peptide as substrate preincubated for 2 hrs followed by substrate addition and measured after 30 mins by HTRF FRET assay. Summed up:
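EGFR WT was used at 0.1 nM final in 50 mM HEPES pH 7.0, 0.02% NaN3, 0.01% BSA, 0.1 mM orthovanadate, 10 mM MgCl2, 2.5 mM DTT, 6.25 nM SEB. It was preincubated with compound for 2 h. Biotin-peptide (1.4 μM) and ATP (20 μM) were then added for 30 min at RT. Read-out was HTRF/TR-FRET (Ex 320, Em 615/665 nm) with a sigmoidal curve fit.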
A general note: In TR-FRET formats the signal depends on donor and acceptor labels being close together.

The term IC50 denotes the concentration that gives 50% inhibition. Regarding `C=CC(=O)Nc1cc(Oc2nc(Nc3ccc(N4CCN(C)CC4)cc3OC)ccc2N2CCCC2)ccc1OC`, the IC50 turned out to be 21.3 nM in series [1], 70 nM in series [2] and 140 nM in series [3].
For `C=CC(=O)Nc1cc2c(Nc3ccc(F)c(Cl)c3)ncnc2cc1OCCCN1CCOCC1` [CANERTINIB], 2700 nM corresponded to half-maximal inhibition in series [4] (IC50).
In the case of `C=CC(=O)Nc1ccc(C)c(Oc2nc(Nc3ccc(N4CCN(C)CC4)cc3OC)ccc2N2CCCC2)c1`, in series [3], the IC50 turned out to be 505 nM.
In the case of `C=CC(=O)Nc1cccc(Oc2nc(Nc3ccc(N4CCOCC4)cc3)ccc2Cl)c1`, the IC50 in series [3] was above 10000 nM.
Regarding `C=CC(=O)Nc1cc(Oc2nc(Nc3ccc(N4CCN(C)CC4)cc3OC)ccc2N2CCC(O)C2)ccc1C` (racemic), the values for the IC50 in series [1], in series [2] and in series [3] were 28.4 nM, 49.4 nM and 32.3 nM, respectively.
As for `C=CC(=O)Nc1cccc(Oc2nc(Nc3ccc(N4CCN(C)CC4)cc3OC)ccc2C#N)c1`, the IC50 in series [3] worked out at 835 nM.
In series [4], `CN(C)C/C=C/C(=O)Nc1cc2c(Nc3ccc(F)c(Cl)c3)ncnc2cc1O[C@H]1CCOC1` [AFATINIB] gave an IC50 above 10000 nM.
Turning to `C=CC(=O)Nc1cccc(Oc2nc(Nc3ccc(N4CCN(C)CC4)cc3OC)ncc2Cl)c1`, the IC50 in series [3] and in series [4] was 2100 nM each time.
Regarding `C=CC(=O)Nc1cccc(Oc2nc(Nc3ccc(N4CCN(C)CC4)cc3OC)ccc2N2CCCC2)c1C`, the IC50 in series [3] was above 10000 nM.
Same read-out and setting: for `C=CC(=O)Nc1cccc(Oc2nc(Nc3ccc(N4CCN(C)CC4)cc3OC)ccc2N2CCCCC2)c1` the value was 221 nM; for `C=CC(=O)Nc1cc(Oc2nc(Nc3ccc(N4CCC(N(C)C)CC4)cn3)ccc2N2CCCCC2)ccc1C`, 307 nM.
On the same count and under the same terms, for `C=CC(=O)Nc1cccc(Oc2nc(Nc3ccc(N4CCNCC4)cc3)ccc2Cl)c1` the value was 499 nM.
For the molecule `C=CC(=O)Nc1cc(Oc2nc(Nc3ccc(N4CCN(C)CC4)cc3OC)ccc2N2CCCC2)ccc1C(F)(F)F`, the microsomal CLint in series [5] amounted to 866 µL/min/mg; in series [6], 11 µL/min/mg; in series [7] it was 3.9 µL/min/mg. Moreover, the IC50 came to 6.7 nM in series [1], 11.5 nM in series [2] and 4 nM in series [3]. Also, in series [8], the inhibition result is “inactive”.
With `C=CC(=O)Nc1cc(Nc2nccc(-c3cn(C)c4ccccc34)n2)c(OC)cc1N(C)CCN(C)C` [OSIMERTINIB], the IC50 in series [4] came out at 32900 nM.
Take `C=CC(=O)Nc1cc(Oc2nc(Nc3ccc(N4CCN(C)CC4)cc3OC)ccc2-c2ccccc2)ccc1C`: in series [3], the IC50 was determined as 154 nM. Besides, the inhibition entry in series [8] was “inactive”.
On to `C=CC(=O)Nc1cc(Oc2nc(Nc3ccc(N4CCN(C)CC4)cc3OC)ccc2N2CCN(C)CC2)ccc1C`, for which the microsomal CLint in series [5] was 3 µL/min/mg; in series [6], 2 µL/min/mg; in series [7], 3.7 µL/min/mg. Moreover, the IC50 came out at 2.8 nM in series [1], 4.7 nM in series [2] and 46.5 nM in series [3].
With `C=CC(=O)Nc1cc(Oc2nc(Nc3ccc(N4CCN(C)CC4)cc3OC)ccc2N2CCCC(O)C2)ccc1C` (racemic), the microsomal CLint in series [5] came to 6 µL/min/mg; in series [6] it was 9 µL/min/mg; in series [7], 4.9 µL/min/mg. The IC50 came out at 4.9 nM in series [1], 7.4 nM in series [2] and 34.1 nM in series [3]. The inhibition result in series [8] is “inactive”.
Consider `C=CC(=O)Nc1cccc(Oc2nc(Nc3ccc(CCN)cc3)ccc2Cl)c1`, for which the IC50 in series [3] was 2050 nM.
As to `C=CC(=O)Nc1cc(Oc2nc(Nc3ccc(N4CCN(C)CC4)cc3)ccc2N2CCCCC2)ccc1C`, the IC50 in series [1] was 2.7 nM; in series [2], 5.8 nM; in series [3] it was 17.6 nM. Moreover, the figures for the microsomal CLint in series [6] and in series [7] were 15 µL/min/mg and 2.9 µL/min/mg, respectively. Moreover, the inhibition result in series [8] is “inactive”.
`C=CC(=O)Nc1cccc(Oc2nc(Nc3ccc(N4CCN(C)CC4)cc3OC)ccc2N(C)C)c1`: the IC50 in series [3] amounted to 1520 nM.
On the same count and under the same terms, the value for `C=CC(=O)Nc1cccc(Oc2nc(Nc3ccc(N4CCN(CC5CC5)CC4)cc3)ccc2Cl)c1` was 783 nM; that for `C#Cc1ccc(Nc2ccc(N3CCN(C)CC3)cc2OC)nc1Oc1cccc(NC(=O)C=C)c1` was 392 nM.
On the same count and under the same terms, for `C=CC(=O)Nc1cccc(Oc2nc(Nc3ccc(N4CCN(C)CC4)cc3OC)ccc2N2CCCC2)c1` the value was 175 nM; for `C=CC(=O)Nc1cccc(Oc2nc(Nc3ccc(N4CCN(C)CC4)cc3OC)ccc2C(F)(F)F)c1`, 1610 nM.
On the same count and under the same terms, for `C=CC(=O)Nc1cccc(Oc2nc(Nc3ccc(N4CCN(C)CC4)cc3)ccc2Cl)c1` the value was 483 nM; for `C=CC(=O)Nc1cccc(Oc2nc(Nc3ccc(N4CCN(CC5CCCC5)CC4)cc3)ccc2Cl)c1`, above 10000 nM; for `C=CC(=O)Nc1cccc(Oc2nc(Nc3ccc(N4CCN(C)CC4)cc3OC)ccc2N2CCCCCC2)c1`, 271 nM.
In the case of `C=CC(=O)Nc1cc(Oc2nc(Nc3ccc(N4CCC(N(C)C)CC4)cc3OC)ccc2N2CCCCC2)ccc1C`, the values for the microsomal CLint in series [5], in series [6] and in series [7] were 4 µL/min/mg, 4.1 µL/min/mg and 2.5 µL/min/mg, respectively. In addition, the IC50 in series [1] was found to be 1 nM; in series [2], 2.2 nM; in series [3], 15.6 nM.
Regarding `C=CC(=O)Nc1cc(Oc2nc(Nc3ccc(N4CCN(C)CC4)nc3OC)ccc2N2CCCCC2)ccc1C`, the figures for the microsomal CLint in series [5], in series [6] and in series [7] were 22 µL/min/mg, 13 µL/min/mg and 6 µL/min/mg, respectively. Further, the figures for the IC50 in series [1], in series [2] and in series [3] were 6.5 nM, 10 nM and 28.6 nM, respectively.
As to `C=CC(=O)Nc1cccc(Oc2nc(Nc3cccc(CN)c3)ccc2Cl)c1`, the IC50 in series [3] came out at 2150 nM.
On the same count and under the same terms, for `C=CC(=O)Nc1cc(Oc2nc(Nc3ccc(N4CCN(C(C)=O)CC4)cc3OC)ccc2N2CCCCC2)ccc1C` the value was 135 nM.
On the same count and under the same terms, for `C=CC(=O)Nc1cccc(Oc2cccc(Nc3ccc(N4CCN(C)CC4)cc3OC)n2)c1` the value was 785 nM.
Turning to `C=CC(=O)Nc1cc(Oc2nc(Nc3ccc(N4CCN(C)CC4)cc3OC)ccc2N2CCCCC2)ccc1C(F)(F)F`, the figures for the microsomal CLint in series [5], in series [6] and in series [7] were 15.4 µL/min/mg, 15.1 µL/min/mg and 5.2 µL/min/mg, respectively. The half-inhibitory concentration (IC50) in series [1] amounted to 1.8 nM; in series [2] it was 2.4 nM; in series [3], 2.3 nM.
